In PMC9524580 (Neuropharmacology, 2022):
Entries after “also recorded” stand apart in the source; their conditions may differ.

Experiments:
[1] = molecular target: low sensitivity (LS) α4(3)β2(2) nAChR (Homo sapiens, UniProt P17787+P43681); assay: Two-electrode voltage clamp of Xenopus oocytes expressing LS α4β2 nAChR; assay type: cell-based; details: for Effect on ACh-evoked peak-current responses of LS α4β2 receptors: 100 μM compound co-applied with control ACh (100 μM)
[2] = molecular target: high sensitivity (HS) α4(2)β2(3) nAChR (Homo sapiens, UniProt P17787+P43681); assay type: cell-based; details: for Effect on ACh-evoked peak-current responses of HS α4β2 receptors: 100 μM compound co-applied with control ACh (10 μM)
Sequence of high sensitivity (HS) α4(2)β2(3) nAChR (P17787 26-502): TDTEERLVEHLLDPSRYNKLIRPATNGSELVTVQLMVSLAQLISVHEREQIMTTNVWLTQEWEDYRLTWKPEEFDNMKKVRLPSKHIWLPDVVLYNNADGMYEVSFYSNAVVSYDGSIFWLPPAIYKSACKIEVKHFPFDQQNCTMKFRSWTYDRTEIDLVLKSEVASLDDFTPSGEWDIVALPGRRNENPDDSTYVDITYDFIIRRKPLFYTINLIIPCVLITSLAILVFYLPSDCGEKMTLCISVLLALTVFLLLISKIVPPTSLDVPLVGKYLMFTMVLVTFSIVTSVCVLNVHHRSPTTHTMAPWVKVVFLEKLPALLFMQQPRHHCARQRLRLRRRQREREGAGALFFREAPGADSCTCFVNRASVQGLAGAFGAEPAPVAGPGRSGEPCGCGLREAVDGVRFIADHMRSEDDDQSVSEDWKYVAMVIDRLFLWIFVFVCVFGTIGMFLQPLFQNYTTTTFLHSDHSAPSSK
Sequence of high sensitivity (HS) α4(2)β2(3) nAChR (P43681 29-627 limits assumed): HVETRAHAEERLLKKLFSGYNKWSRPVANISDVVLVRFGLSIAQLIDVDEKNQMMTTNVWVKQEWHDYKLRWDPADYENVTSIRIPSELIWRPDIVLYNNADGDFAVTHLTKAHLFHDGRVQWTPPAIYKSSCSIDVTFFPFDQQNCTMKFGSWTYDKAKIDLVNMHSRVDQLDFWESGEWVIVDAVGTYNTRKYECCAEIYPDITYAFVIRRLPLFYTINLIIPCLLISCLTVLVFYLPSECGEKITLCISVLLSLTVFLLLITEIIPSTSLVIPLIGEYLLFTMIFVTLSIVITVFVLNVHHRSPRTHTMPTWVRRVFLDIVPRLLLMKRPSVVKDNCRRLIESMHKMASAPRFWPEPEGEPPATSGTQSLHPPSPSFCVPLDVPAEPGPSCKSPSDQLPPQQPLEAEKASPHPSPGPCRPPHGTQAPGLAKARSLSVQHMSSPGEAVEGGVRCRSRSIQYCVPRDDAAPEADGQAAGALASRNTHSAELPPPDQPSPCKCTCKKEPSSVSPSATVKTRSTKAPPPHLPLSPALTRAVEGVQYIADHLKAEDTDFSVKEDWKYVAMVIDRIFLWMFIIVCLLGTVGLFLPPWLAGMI
Sequence of high sensitivity (HS) α4(2)β2(3) nAChR (P17787 26-502): as the sequence (P17787 26-502) above

human α7 nAChR = human α7 nAChR (Homo sapiens, UniProt P36544); assay: Two-electrode voltage clamp of Xenopus oocytes expressing α7 nAChR; assay type: cell-based; details: for α7 net-charge response to compound co-applied with PNU-120596: 100 μM compound + 10 μM PNU-120596, compared to PNU-120596 alone or ACh control
Sequence of human α7 nAChR (P36544 23-502): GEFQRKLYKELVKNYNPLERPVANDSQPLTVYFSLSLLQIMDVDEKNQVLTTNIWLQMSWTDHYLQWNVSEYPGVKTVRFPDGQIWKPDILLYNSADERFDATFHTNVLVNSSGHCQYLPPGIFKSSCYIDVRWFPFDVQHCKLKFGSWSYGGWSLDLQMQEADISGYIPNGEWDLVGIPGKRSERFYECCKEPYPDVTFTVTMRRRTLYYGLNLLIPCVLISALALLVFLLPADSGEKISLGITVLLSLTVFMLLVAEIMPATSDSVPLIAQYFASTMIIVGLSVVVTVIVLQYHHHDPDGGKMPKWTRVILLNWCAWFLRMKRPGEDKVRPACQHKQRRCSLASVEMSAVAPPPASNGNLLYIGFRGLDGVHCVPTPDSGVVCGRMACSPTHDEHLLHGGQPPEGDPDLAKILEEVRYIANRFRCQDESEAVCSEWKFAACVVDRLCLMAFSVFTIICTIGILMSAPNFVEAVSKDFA
Procedure, shortened: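 Human α7 clone co-injected with human RIC3 in Xenopus oocytes. Oocytes were clamped at −60 mV at 24 °C and perfused at 2 ml/min with Ringer's (115 mM NaCl, 2.5 mM KCl, 1.8 mM CaCl2, 10 mM HEPES, 1 μM atropine, pH 7.2). […] Compound was 100 μM, alone or with 10 μM PAM; n = 6–8 oocytes; ANOVA.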

α3β4 nAChR = α3β4 nAChR (Homo sapiens, UniProt P30926+P32297); assay type: cell-based; details: 100 μM n-MP co-applied with 100 μM ACh; alpha:beta RNA 5:1 or 1:5 (either set)
Sequence of α3β4 nAChR (P32297 32-505): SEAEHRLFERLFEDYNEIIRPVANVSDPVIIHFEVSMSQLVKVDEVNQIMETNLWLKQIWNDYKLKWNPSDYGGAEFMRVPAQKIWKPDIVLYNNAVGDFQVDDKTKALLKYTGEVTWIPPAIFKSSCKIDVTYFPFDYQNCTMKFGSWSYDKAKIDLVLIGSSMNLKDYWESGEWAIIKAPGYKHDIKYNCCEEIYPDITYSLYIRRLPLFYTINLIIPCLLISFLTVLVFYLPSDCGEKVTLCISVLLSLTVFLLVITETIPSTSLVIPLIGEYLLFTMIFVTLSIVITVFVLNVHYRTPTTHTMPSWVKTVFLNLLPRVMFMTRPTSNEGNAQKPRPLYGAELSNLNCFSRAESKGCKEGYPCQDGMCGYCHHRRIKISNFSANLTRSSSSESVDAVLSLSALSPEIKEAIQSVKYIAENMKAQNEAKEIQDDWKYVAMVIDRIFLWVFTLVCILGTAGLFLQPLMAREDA
Sequence of α3β4 nAChR (P30926 22-498): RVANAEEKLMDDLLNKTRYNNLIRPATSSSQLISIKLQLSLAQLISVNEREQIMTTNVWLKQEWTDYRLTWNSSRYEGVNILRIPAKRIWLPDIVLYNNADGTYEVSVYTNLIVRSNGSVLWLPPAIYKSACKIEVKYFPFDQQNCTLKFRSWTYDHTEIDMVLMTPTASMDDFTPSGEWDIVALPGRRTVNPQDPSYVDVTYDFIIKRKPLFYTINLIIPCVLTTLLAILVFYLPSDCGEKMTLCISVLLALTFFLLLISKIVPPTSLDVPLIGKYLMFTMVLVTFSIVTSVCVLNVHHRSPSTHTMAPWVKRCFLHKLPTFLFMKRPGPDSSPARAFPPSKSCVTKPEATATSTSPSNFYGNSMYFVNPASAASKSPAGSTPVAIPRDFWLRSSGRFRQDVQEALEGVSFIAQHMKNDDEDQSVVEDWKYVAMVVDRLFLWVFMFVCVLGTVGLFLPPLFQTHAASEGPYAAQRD
Procedure, shortened: (§1)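 Xenopus oocytes were injected with human α3 plus β2 or β4 subunit RNA at alpha:beta ratios of 1:5 or 5:1. Two-electrode voltage clamp at −60 mV, 24 °C, with Ringer's (pH 7.2, 1 μM atropine) at 4 ml/min.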

[3] = inferred from use as biomarker of coffee consumption; ref Bresciani et al., 2020; cited from earlier work
α3β2 nAChR = α3β2 nAChR (Homo sapiens, UniProt P17787+P32297); assay type: cell-based; details: 100 μM n-MP co-applied with 100 μM ACh
Sequence of α3β2 nAChR (P32297 32-505): as the sequence (P32297 32-505) above
Sequence of α3β2 nAChR (P17787 26-502): as the sequence (P17787 26-502) above
Procedure, shortened: as §1

α4(2)β2(2)α5 nAChR = α4(2)β2(2)α5 nAChR (Homo sapiens, UniProt P17787+P30532+P43681); assay: Two-electrode voltage clamp of Xenopus oocytes expressing α4β2α5 nAChR; assay type: cell-based; details: 100 μM n-MP co-applied with 10 μM ACh
Sequence of α4(2)β2(2)α5 nAChR (P17787 26-502): as above
Sequence of α4(2)β2(2)α5 nAChR (P43681 29-627 limits assumed): as the sequence (P43681 29-627 limits assumed) above
Sequence of α4(2)β2(2)α5 nAChR (P30532 23-468): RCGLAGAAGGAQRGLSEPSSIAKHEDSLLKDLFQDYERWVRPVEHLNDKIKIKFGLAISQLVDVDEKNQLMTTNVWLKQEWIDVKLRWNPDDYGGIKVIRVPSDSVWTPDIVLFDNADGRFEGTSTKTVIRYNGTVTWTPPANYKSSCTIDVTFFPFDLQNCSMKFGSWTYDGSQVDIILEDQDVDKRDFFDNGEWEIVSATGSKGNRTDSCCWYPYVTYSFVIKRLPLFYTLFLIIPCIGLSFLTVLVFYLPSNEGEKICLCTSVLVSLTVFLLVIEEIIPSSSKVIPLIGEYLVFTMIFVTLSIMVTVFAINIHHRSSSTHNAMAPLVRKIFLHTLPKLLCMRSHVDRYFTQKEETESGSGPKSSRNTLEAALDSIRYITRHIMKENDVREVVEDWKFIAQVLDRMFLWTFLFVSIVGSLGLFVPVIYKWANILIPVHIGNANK
Procedure, shortened: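 Human α4(2)β2(2)α5 receptors expressed in Xenopus laevis oocytes. Voltage-clamped at −60 mV and room temperature (24 °C), perfused at 4 ml/min with atropine-containing Ringer's, pH 7.2. […] At least five oocytes; mean ± S.D.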

β3α4β2α6β2 nAChR = β3α4β2α6β2 nAChR (Homo sapiens, UniProt P17787+P43681+Q05901+Q15825); assay type: cell-based; details: 100 μM n-MP co-applied with 30 μM ACh
Sequence of β3α4β2α6β2 nAChR (Q05901 25-458 limits assumed): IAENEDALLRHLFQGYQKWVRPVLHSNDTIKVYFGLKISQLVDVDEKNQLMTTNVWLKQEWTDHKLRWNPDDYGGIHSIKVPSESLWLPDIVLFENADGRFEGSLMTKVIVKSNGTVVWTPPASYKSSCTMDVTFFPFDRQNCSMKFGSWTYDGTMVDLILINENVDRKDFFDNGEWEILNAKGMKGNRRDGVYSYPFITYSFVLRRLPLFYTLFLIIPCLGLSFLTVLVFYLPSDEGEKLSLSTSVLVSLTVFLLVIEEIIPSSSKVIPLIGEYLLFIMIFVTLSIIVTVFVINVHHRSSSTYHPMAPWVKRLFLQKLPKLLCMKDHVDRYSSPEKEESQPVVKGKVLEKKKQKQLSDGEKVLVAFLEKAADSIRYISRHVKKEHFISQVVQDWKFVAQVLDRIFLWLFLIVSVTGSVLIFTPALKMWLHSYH
Sequence of β3α4β2α6β2 nAChR (P43681 29-627 limits assumed): as the sequence (P43681 29-627 limits assumed) above
Sequence of β3α4β2α6β2 nAChR (P17787 26-502): as the sequence (P17787 26-502) above
Sequence of β3α4β2α6β2 nAChR (Q15825 26-494): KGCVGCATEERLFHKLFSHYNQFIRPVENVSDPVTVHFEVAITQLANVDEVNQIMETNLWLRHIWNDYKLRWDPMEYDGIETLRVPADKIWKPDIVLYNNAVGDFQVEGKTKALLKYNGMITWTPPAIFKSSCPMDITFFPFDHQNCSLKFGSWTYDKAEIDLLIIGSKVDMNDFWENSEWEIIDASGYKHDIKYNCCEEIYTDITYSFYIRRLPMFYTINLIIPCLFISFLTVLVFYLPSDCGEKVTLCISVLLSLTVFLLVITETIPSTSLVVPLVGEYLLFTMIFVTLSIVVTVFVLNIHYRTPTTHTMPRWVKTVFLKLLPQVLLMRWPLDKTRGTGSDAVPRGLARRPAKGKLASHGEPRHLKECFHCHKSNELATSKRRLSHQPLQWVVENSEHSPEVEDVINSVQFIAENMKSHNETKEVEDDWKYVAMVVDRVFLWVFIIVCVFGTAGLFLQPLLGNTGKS
Sequence of β3α4β2α6β2 nAChR (P17787 26-502): as the sequence (P17787 26-502) above
Procedure, shortened: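 Oocytes from female Xenopus laevis expressed human β3α4β2α6β2 from a linked-subunit concatamer. Two-electrode voltage clamp at −60 mV and 24 °C. Bath perfusion at 4 ml/min with Ringer's (115 mM NaCl, 2.5 mM KCl, 1.8 mM CaCl2, 10 mM HEPES, 1 μM atropine, pH 7.2). […] Responses were relative to the mean of the two controls; n = 6, mean ± S.D.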

Sequence of low sensitivity (LS) α4(3)β2(2) nAChR (P17787 26-502): as above
Sequence of low sensitivity (LS) α4(3)β2(2) nAChR (P43681 29-627 limits assumed): as the sequence (P43681 29-627 limits assumed) above
Sequence of low sensitivity (LS) α4(3)β2(2) nAChR (P43681 29-627 limits assumed): as above

CC(=O)OCC[N+](C)(C)C [ACh, Acetylcholine chloride, reference compound]
Imax, From Figure 7 [1]: 2.327 ± 0.395
Imax, From replicates, Averages ± S.D. [1]: 2.290 ± 0.714
Imax, From replicates, Averages ± S.D. [2]: 1.535 ± 0.080

Cn1c(=O)c2c(ncn2C)n(C)c1=O [caffeine, reference compound]
α7 net-charge response to compound co-applied with PNU-120596 (human α7 nAChR): lacks significant nAChR activity
Effect on ACh-evoked peak-current responses of LS α4β2 receptors [1]: lacks significant nAChR activity
Effect on ACh-evoked peak-current responses of HS α4β2 receptors [2]: lacks significant nAChR activity

C[N+](C)(C)CCO [choline]
EC50 (human α7 nAChR): ~200 µM
Net charge Imax with PNU-120596 co-application versus applied alone (human α7 nAChR; 10 μM PNU-120596): roughly 100 fold
α7 net-charge response to compound co-applied with PNU-120596 (human α7 nAChR): greater than the initial ACh controls

C[N+]1(C)CCCCC1 [dMP, 1,1-dimethylpiperidium]
α7 net-charge response to compound co-applied with PNU-120596 (human α7 nAChR): large responses
α7 response to compound applied alone (human α7 nAChR; 100 μM compound, compared to 60 μM ACh control): comparable to those stimulated by the control application of 60 μM ACh
Effect on ACh-evoked peak-current responses of LS α4β2 receptors [1]: increasing the responses of LS receptors
Effect on ACh-evoked peak-current responses of HS α4β2 receptors [2]: decreasing the responses of HS receptors; also recorded: strongly inhibited

C[n+]1ccccc1 [n-MP, 1-methylpyridinium]
Effect on ACh responses of α3β4 receptors (α3β4 nAChR): no effect
Bioavailability [3]: good bioavailability
α7 net-charge response to compound co-applied with PNU-120596 (human α7 nAChR): PAM-dependent responses
Effect on ACh-evoked peak-current responses of LS α4β2 receptors [1]: increasing the responses of LS receptors
Mode of action on LS α4β2 receptors ([1]; 100 μM n-MP, 10 to 100 μM ACh): working as a PAM at those intermediate concentrations
LS α4β2 ACh responses after n-MP washout ([1]; 300 μM n-MP bath application): significant increases
Imax of ACh, From Figure 7 ([1]; LS, ACh co-applied with 100 μM n-MP, relative to 100 μM ACh control): 1.824 ± 0.062
Effect of bath-applied n-MP on LS α4β2 ACh responses ([1]; varying bath concentrations, periodic 100 μM ACh applications): small concentration-dependent increase
Effect on ACh-evoked peak-current responses of HS α4β2 receptors [2]: decreasing the responses of HS receptors; also recorded: decreasing those of HS receptors
Mode of action on HS α4β2 ACh-evoked responses ([2]; 100 μM n-MP, ACh competition experiment): competitive antagonist
Effect of bath-applied n-MP on HS α4β2 ACh responses ([2]; varying bath concentrations, periodic 10 μM ACh applications): concentration-dependent, and only partially reversible, inhibition
Effect on ACh responses of α3β2 receptors with high levels of β2 (α3β2 nAChR; alpha:beta RNA 1:5): no effect
Effect on ACh responses of α3β2 receptors with high levels of α3 (α3β2 nAChR; alpha:beta RNA 5:1): significant potentiation
Effect on ACh responses of α4β2α5 receptors (α4(2)β2(2)α5 nAChR): antagonist
Effect on ACh responses of α6-containing receptors (β3α4β2α6β2 nAChR): no significant effect
